Assay results reported in ChEMBL document CHEMBL3526119, “Effect of the CYP2C8 genotype on the pharmacokinetics and pharmacodynamics of repaglinide” (Drug Metab Dispos, 2011).

How the values were obtained:
Format in all cases: ADME, organism-based
Homo sapiens [1] = species on record: Homo sapiens; test: Maximal change in blood glucose concentration in healthy human plasma with SLCO1B1 521TC genotype at 0.5 mg
[2] = Oral bioavailability in human; conditions: in vivo
[3] = Tmax in healthy white human at 2 mg, po; conditions: in vivo
[4] = Tmax in healthy white human with CYP2C8*1/*1 genotype at 2 mg, po; conditions: in vivo
[5] = Tmax in healthy white human with CYP2C8*1/*3 genotype at 2 mg, po; conditions: in vivo
Homo sapiens [6] = test: Maximal change in insulin concentration in healthy white human plasma with CYP2C8*1/*3 genotype at 2 mg, po up to 6 hrs; conditions: in vivo
Method in brief: (§1)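 Plasma insulin was sampled up to 6 h after a single oral 2 mg dose, with subjects fasting. It was measured by solid-phase enzyme-labelled chemiluminescent immunometric assay, calibration range 2–300 mU/l. Maximal change is the largest change from the baseline concentration within 6 h.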

Homo sapiens [7] = test: Maximal change in insulin concentration in healthy white human plasma with CYP2C8*3/*3 genotype at 2 mg, po up to 6 hrs; conditions: in vivo; method in brief: as §1
Homo sapiens [8] = test: Mean change in blood glucose concentration in healthy white human plasma with CYP2C8*1/*3 genotype at 2 mg, po up to 6 hrs; conditions: in vivo
Method in brief: (§2)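 Single 2 mg oral dose in healthy Caucasian volunteers genotyped for CYP2C8*3, with SLCO1B1 521T>C also typed. […] Mean change is the average difference between values up to 6 h post-dose and baseline. Fasting lasted to 6 h. Mean with 95% CI or SD by genotype group.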

Homo sapiens [9] = test: Mean change in blood glucose concentration in healthy white human plasma with CYP2C8*3/*3 genotype at 2 mg, po up to 6 hrs; conditions: in vivo; method in brief: as §2
Homo sapiens [10] = test: Maximal change in blood glucose concentration in healthy white human plasma with CYP2C8*3/*3 genotype at 2 mg, po up to 6 hrs; conditions: in vivo
Method in brief: (§3)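 Venous blood glucose was read at each blood sampling time after a single oral 2 mg dose, with fasting up to 6 h. […] Maximal change is the largest change from baseline. Mean change is the average difference between values up to 6 h post-dose and baseline.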

Homo sapiens [11] = test: Mean change in blood glucose concentration in healthy white human plasma SLCO1B1 521TT/CYP2C8*1/*1 combined genotype at 2 mg, po; conditions: in vivo; method in brief: as §2
Homo sapiens [12] = test: Mean change in insulin concentration in healthy white human plasma with SLCO1B1 521TC/CYP2C8*1/*1 combined genotype at 2 mg, po; conditions: in vivo
Method in brief: (§4)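 Healthy Caucasians got a single 2 mg oral dose and were genotyped for CYP2C8*3 and SLCO1B1 521T>C. Plasma insulin was sampled from pre-dose to 6 h and measured by solid-phase enzyme-labelled chemiluminescent immunometric assay (calibration 2–300 mU/l). Mean change is the average of post-dose values minus baseline up to 6 h, summarised per genotype group.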

Homo sapiens [13] = test: Mean change in blood glucose concentration in healthy white human plasma SLCO1B1 521TC/CYP2C8*1/*1 combined genotype at 2 mg, po; conditions: in vivo; method in brief: as §3
[14] = Cmax in healthy white human with SLCO1B1 521TT/CYP2C8*1/*3 combined genotype at 2 mg, po; set-up: dose 2 mg, route oral; conditions: in vivo
Method in brief: (§5)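 Healthy Caucasians genotyped for CYP2C8*3 and SLCO1B1 521T>C were given a single oral 2 mg dose of repaglinide, and alcohol, caffeine and grapefruit were withheld. Plasma was sampled before dosing and at 15 times from 0.25 to 24 h. Drug was measured by LC-MS/MS against diclofenac internal standard, linear 0.098–79.139 µg/L. Noncompartmental analysis: Cmax taken as observed; AUC by linear/log-linear trapezoidal rule extrapolated to infinity.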

Homo sapiens [15] = test: Mean change in blood glucose concentration in healthy white human plasma SLCO1B1 521TT/CYP2C8*1/*3 combined genotype at 2 mg, po; conditions: in vivo; method in brief: as §2
[16] = Cmax in healthy white human with SLCO1B1 521TC/CYP2C8*1/*3 combined genotype at 2 mg, po; set-up: dose 2 mg, route oral; conditions: in vivo; method in brief: as §5
Homo sapiens [17] = test: Mean change in blood glucose concentration in healthy white human plasma SLCO1B1 521TC/CYP2C8*1/*3 combined genotype at 2 mg, po; conditions: in vivo; method in brief: as §3
[18] = AUC (0 to infinity) in healthy white human with SLCO1B1 521CC/CYP2C8*1/*3 combined genotype at 2 mg, po; set-up: dose 2 mg, time infinity, route oral; conditions: plasma; method in brief: as §5
[19] = Cmax in healthy white human with SLCO1B1 521CC/CYP2C8*1/*3 combined genotype at 2 mg, po; set-up: dose 2 mg, route oral; conditions: in vivo; method in brief: as §5
Homo sapiens [20] = test: Mean change in insulin concentration in healthy white human plasma with SLCO1B1 521TT/CYP2C8*3/*3 combined genotype at 2 mg, po; conditions: in vivo; method in brief: as §4
Homo sapiens [21] = test: Mean change in insulin concentration in healthy white human plasma at 2 mg, po up to 6 hrs; conditions: in vivo; method in brief: as §4
Homo sapiens [22] = test: Mean change in insulin concentration in healthy white human plasma with CYP2C8*1/*1 genotype at 2 mg, po up to 6 hrs; conditions: in vivo; method in brief: as §4
Homo sapiens [23] = test: Maximal change in insulin concentration in healthy white human plasma at 2 mg, po up to 6 hrs; conditions: in vivo; method in brief: as §1
[24] = AUC (0 to infinity) in healthy white human with CYP2C8*1/*3 genotype at 2 mg, po; set-up: dose 2 mg, time infinity, route oral; conditions: plasma; method in brief: as §5
[25] = Cmax in healthy white human at 2 mg, po; set-up: dose 2 mg, route oral; conditions: in vivo; method in brief: as §5
[26] = Cmax in healthy white human with CYP2C8*1/*1 genotype at 2 mg, po; set-up: dose 2 mg, route oral; conditions: in vivo; method in brief: as §5
[27] = Cmax in healthy white human with CYP2C8*3/*3 genotype at 2 mg, po; set-up: dose 2 mg, route oral; conditions: in vivo; method in brief: as §5
[28] = Oral clearance in healthy white human at 2 mg, po; conditions: in vivo
Method in brief: (§6)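 Repaglinide was assayed by LC-MS/MS with diclofenac internal standard (LLOQ 0.098 µg/L). Noncompartmental analysis gave AUC by linear/log-linear trapezoidal rule extrapolated to infinity. Weight-adjusted oral clearance = dose/(AUC × body weight).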

[29] = Oral clearance in healthy white human with CYP2C8*1/*1 genotype at 2 mg, po; conditions: in vivo; method in brief: as §6
[30] = Terminal half life in healthy white human with CYP2C8*1/*1 genotype at 2 mg, po; conditions: in vivo, read-out: beta t1/2 (converted)
Method in brief: (§7)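 Single oral 2 mg dose; plasma sampled pre-dose and from 0:15 to 24 h post-dose (15 samples). Repaglinide measured by LC-MS/MS with diclofenac internal standard; calibration 0.098–79.139 µg/L. Noncompartmental analysis; AUC by linear/log-linear trapezoidal rule extrapolated to infinity. Reported as mean with 95% CI for all subjects and for each CYP2C8*3 genotype group.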

[31] = Terminal half life in healthy white human with CYP2C8*1/*3 genotype at 2 mg, po; conditions: in vivo, read-out: beta t1/2 (converted); method in brief: as §7
[32] = AUC (0 to infinity) in healthy white human with SLCO1B1 521TC/CYP2C8*3/*3 combined genotype at 2 mg, po; set-up: dose 2 mg, route oral, time infinity; conditions: plasma; method in brief: as §5
[33] = Cmax in healthy white human with SLCO1B1 521TC/CYP2C8*3/*3 combined genotype at 2 mg, po; set-up: dose 2 mg, route oral; conditions: in vivo; method in brief: as §5
Homo sapiens [34] = test: Mean change in insulin concentration in healthy white human plasma with SLCO1B1 521TC/CYP2C8*3/*3 combined genotype at 2 mg, po; conditions: in vivo; method in brief: as §4
Homo sapiens [35] = test: Mean change in blood glucose concentration in healthy white human plasma SLCO1B1 521TC/CYP2C8*3/*3 combined genotype at 2 mg, po; conditions: in vivo; method in brief: as §2
[36] = Cmax in healthy white human with SLCO1B1 521CC/CYP2C8*3/*3 combined genotype at 2 mg, po; set-up: dose 2 mg, route oral; conditions: in vivo; method in brief: as §5

- Activity (Homo sapiens [1]): 1.9 mM
- bioavailability [2]: 60%
- Tmax [3]: 48 min
- Tmax [4]: 48 min
- Tmax [5]: 48 min
- Activity (Homo sapiens [6]): 17.3 mU/L
- Activity (Homo sapiens [7]): 8.3 mU/L
- Activity (Homo sapiens [8]): -0.65 mM
- Activity (Homo sapiens [9]): -0.5 mM
- Activity (Homo sapiens [10]): -1.48 mM
- Activity (Homo sapiens [11]): -0.4 mM
- Activity (Homo sapiens [12]): 5.7 mU/l
- Activity (Homo sapiens [13]): -0.5 mM
- Cmax [14]: 57 ng/mL
- Activity (Homo sapiens [15]): -0.5 mM
- Cmax [16]: 45 ng/mL
- Activity (Homo sapiens [17]): -1 mM
- AUC(0-inf) [18]: 18.2 ng·h/mL
- Cmax [19]: 17.7 ng/mL
- Activity (Homo sapiens [20]): 1 mU/l
- Activity (Homo sapiens [21]): 5.5 mU/L
- Activity (Homo sapiens [22]): 6.7 mU/L
- Activity (Homo sapiens [23]): 18.8 mU/L
- AUC(0-inf) [24]: 97.2 ng·h/mL
- Cmax [25]: 52.8 ng/mL
- Cmax [26]: 60.3 ng/mL
- Cmax [27]: 38.5 ng/mL
- CL/F [28]: 7.67 mL/min/kg
- CL/F [29]: 7.5 mL/min/kg
- half-life [30]: 72 min
- half-life [31]: 78 min
- AUC(0-inf) [32]: 23.4 ng·h/mL
- Cmax [33]: 15.3 ng/mL
- Activity (Homo sapiens [34]): 1.5 mU/l
- Activity (Homo sapiens [35]): -0.2 mM
- Cmax [36]: 67.9 ng/mL
Compound: CCOc1cc(CC(=O)N[C@@H](CC(C)C)c2ccccc2N2CCCCC2)ccc1C(=O)O [REPAGLINIDE]
